NS3 helicase inh: blocks Hepatitis C virus NS3 helicase unwinding; AID 1800; inhibition, % at 10.9 µM; 290,000 tested, 0.56% active; NS3 helicase DNA unwinding, Cy5 molecular beacon fluorescence;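 active means inhibition above the mean of all tested compounds plus 3 SD, set per campaign, cut at about 35% in these data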;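 further: 0% = DMSO wells and 100% = thioflavine S control wells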
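Assay system: hepatitis C virus NS3 helicase domain fragment enzyme. Also added: annealed dual-labelled DNA beacon duplex, ATP-started. Timing: 1 h reaction at 25 °C, ATP-initiated. Technique: Cy5 fluorescence at 0 and 60 min, beacon hairpin quenching. Evaluation: % inhibition of unwinding. Replication: one well per compound.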
HCV core dimer: blocks dimerization of HCV core protein; TR-FRET GST/Flag-core106 dimerization, 1536-well; inhibition, % at 5 µM; 300,000 tested, 0.33% active; AID 1899;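 active means inhibition above the mean of all tested compounds plus 3 SD, set per screening campaign, cut at about 45% in these data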
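test system = GST/Flag-tagged HCV core106 proteins | probe or stimulus = Eu donor and XL665 acceptor anti-tag antibodies | times = compound-protein-antibody incubation 4 h at 22.5 °C | signal = TR-FRET, excitation 340 nm, emission 617 and 671 nm | measure = percent inhibition of core106 dimerization signal | controls = wells lacking GST-core106 and wells with excess unlabelled core106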
GRK2 aptamer HTS: human GRK2 inhibition via aptamer displacement. 330,000 tested, 0.59% active. bead flow cytometry, FAM-aptamer displacement from GRK2. inhibition of aptamer binding, % at 10 µM. AID 488847. P25098;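 active means inhibition of aptamer binding above 40%, roughly 3 SD of noise, on plates passing a quality check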;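 further: median bead fluorescence of bound FAM aptamer so fluorescent compounds give negative values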
Target sequence (P25098 whole entry, looked up): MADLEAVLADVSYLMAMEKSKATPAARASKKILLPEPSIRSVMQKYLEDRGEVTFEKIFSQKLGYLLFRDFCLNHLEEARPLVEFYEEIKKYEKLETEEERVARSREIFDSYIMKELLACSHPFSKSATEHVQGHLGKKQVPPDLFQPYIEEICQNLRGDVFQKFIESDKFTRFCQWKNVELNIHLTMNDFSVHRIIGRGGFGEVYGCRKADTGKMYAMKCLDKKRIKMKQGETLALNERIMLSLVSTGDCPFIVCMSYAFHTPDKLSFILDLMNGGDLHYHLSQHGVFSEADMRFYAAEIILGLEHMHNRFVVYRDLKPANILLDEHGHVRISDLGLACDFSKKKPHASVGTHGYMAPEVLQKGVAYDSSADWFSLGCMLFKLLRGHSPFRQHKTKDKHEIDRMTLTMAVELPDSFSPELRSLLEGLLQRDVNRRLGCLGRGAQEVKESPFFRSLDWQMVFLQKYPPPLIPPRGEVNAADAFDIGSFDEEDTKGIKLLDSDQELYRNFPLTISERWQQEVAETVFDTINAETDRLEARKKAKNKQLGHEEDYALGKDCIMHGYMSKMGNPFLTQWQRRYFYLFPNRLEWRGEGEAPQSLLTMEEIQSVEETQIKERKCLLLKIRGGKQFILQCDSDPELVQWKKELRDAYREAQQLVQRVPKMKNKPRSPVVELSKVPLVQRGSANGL
GPR7 antag: antagonists of human GPR7 (neuropeptides B/W receptor 1); GPR7-expressing cells, fluorescence antagonist assay; AID 1861; inhibition, % at 4.4 µM; 290,000 tested, 1.1% active; P48145; in the data active means inhibition above about 16%, passing the limit was not always enough;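 further: cells stimulated with the agonist NPW; 0% = agonist with vehicle and 100% = vehicle without agonist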
FID counter: fluorescent intercalator displacement, NS3 helicase counter-screen; DNA fluorescent intercalator displacement, fluorescence; inhibition, % at 7.9 µM; 290,000 tested, 0.17% active; AID 1845; in the data active means inhibition above about 37%;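 further: 0% = vehicle and 100% = reference compound; higher means more ethidium bromide displaced from hairpin DNA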
DAGLB inhibitor: blocks human DAGLB lipase activity; inhibition, % at 5.17 µM; 340,000 tested, 0.059% active; HEK293T DAGLB membrane lysate, EnzChek fluorogenic substrate; Q8NCG7; in the data active means inhibition above about 34%;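 further: 0% = enzyme with vehicle and 100% = wells lacking enzyme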
GPR7 antag conf: confirmation of human GPR7 antagonists; GPR7-expressing cells, calcium fluorescence antagonist mode; inhibition, % at 4.4 µM; shares compounds with GPR7 antag; 2,400 tested, 52% active; in the data active means inhibition above about 24%;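 further: stimulated with the GPR7 agonist NPW; 0% = agonist plus vehicle and 100% = vehicle alone without agonist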
MCHR1 antagonist: counter-screen for GPR7 antagonists: antagonists of human MCHR1 | shares compounds with GPR7 antag | MCHR1-expressing cells, fluorescence antagonist assay | inhibition, % at 4.4 µM | 2,400 tested, 62% active | AID 2148; in the data active means inhibition above about 22%;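 further: 0% = vehicle with agonist and 100% = vehicle without agonist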
* marks the source's active call; other numbers are inactive results; · = not tested or not shown. Hits are enriched below; roughly 2.2% of the tested compounds scored in any of these assays.

SMILES	NS3 helicase inh	HCV core dimer	GRK2 aptamer HTS	GPR7 antag	FID counter	DAGLB inhibitor	GPR7 antag conf	MCHR1 antagonist
O=C(Nc1ccc(Cl)cc1)C1CC(=O)n2c(nc3ccccc32)N1 (centres undefined)	13	1	1	23*	-1	2	-9	2
Cc1ccc2sc(N(CCCN(C)C)C(=O)CN3C(=O)c4ccccc4C3=O)nc2c1C	-61	-6	0	27*	28	0	60*	56*
CC(=O)Nc1ccc(S(=O)(=O)NCC2CCC(C(=O)NC(C)c3ccc4c(c3)OCCO4)CC2)cc1 (centres undefined)	-7	-1	0	5	-21	·	·	·
COc1ccc2nc(NC(=O)CSc3cn[nH]n3)sc2c1	2	-7	0	10	-7	2	·	·
Cc1cc(Cl)c(S(=O)(=O)N2CCCCCC2)cc1OCC(=O)NC1CCCCC1	-1	4	0	32*	-34	-3	61*	58*
O=S(=O)(NC1CC1)c1ccc(S(=O)(=O)N2CCCc3ccccc32)cc1	-5	5	2	22*	-16	0	30*	28*
N#Cc1nc(COc2ccc(-c3ccccc3)cc2)oc1NCCCN1CCOCC1	-83	-6	0	24*	18	-2	41*	56*
Cc1cc(Cl)ccc1NC(=O)CSc1nnc(Cc2cccs2)n1Cc1ccco1	8	19	0	23*	-24	-1	38*	34*
CCN(CC)CCn1c(=N)n(CC(O)COc2ccccc2)c2ccccc21 (centres undefined)	5	-1	1	29*	37*	0	23	19
O=C(Nc1ccc(-n2ccc(C(F)(F)F)n2)cc1)Nc1cccc(Cl)c1	14	3	1	21*	8	-6	42*	71*
COc1cccc(NC2c3ccccc3C(=O)N2Cc2ccco2)c1 (centres undefined)	0	28	0	-1	-15	2	·	·
O=[N+]([O-])/C(Cl)=C(/NCCO)C(Cl)=C(Cl)Cl	·	·	·	·	·	-2	·	·
CCC(NC(=O)c1ccc2nc(Cc3ccc(OC)cc3)oc2c1)c1ccncc1 (centres undefined)	-7	6	0	46*	-24	1	39*	70*
CCC(=O)c1ccc(OCC(O)Cn2c(C)nc3ccccc32)cc1 (centres undefined)	5	4	5	28*	-7	-2	24	57*
O=[N+]([O-])c1ccc(N2CCN(c3ccc(F)cc3)CC2)nc1	-2	2	0	47*	-4	2	45*	56*
COc1ccccc1N1C(=O)[C@@H]2C(C(=O)CN3C(=O)c4ccccc4C3=O)=NN[C@@H]2C1=O	0	0	0	-5	-16	·	·	·
COc1ccc(S(=O)(=O)N2CCN(C3CCN(Cc4ccccc4)CC3)CC2)cc1	-6	1	0	5	4	-4	·	·
Cc1cc(Cl)c(S(=O)(=O)N2CCSCC2)cc1OCC(=O)NC1CCCCC1	-3	3	0	4	-13	-1	·	·
COc1ccc(CC(=O)Nc2cc(C)ccc2O)cc1OC	-4	-1	1	-15	-1	-1	·	·
O=C(Cc1ccc(S(=O)(=O)N2CCCCC2)s1)Nc1ccc(F)cc1F	2	16	0	35*	-15	-3	20	19
C[C@@H]1CN([C@@H](C)CO)C(=O)c2cc(NC(=O)C3CCCCC3)ccc2O[C@@H](C)CCCCO[C@H]1CN(C)S(=O)(=O)c1ccc(Cl)cc1	·	·	·	·	·	-9	·	·
CCN(CC(=O)Nc1ccc(S(=O)(=O)N2CCCC2)cc1)CC(=O)Nc1ccccc1C(F)(F)F	·	·	0	·	·	0	·	·
COc1ccc(N2CCN(c3oc(COc4ccc(Cl)cc4)nc3C#N)CC2)cc1	-7	14	0	39*	-3	-2	40*	33*
O=C(NCc1ccc2c(c1)OCO2)C(=O)NCC1OCCN1S(=O)(=O)c1ccc(Br)cc1 (centres undefined)	6	3	1	29*	-35	0	22	40*
Cc1ccc(OCC(=O)NCc2cccnc2)cc1	7	-1	0	24*	6	3	-5	5
SMILES	NS3 helicase inh	HCV core dimer	GRK2 aptamer HTS	GPR7 antag	FID counter	DAGLB inhibitor	GPR7 antag conf	MCHR1 antagonist
COc1ccc(-c2ccc(=O)n(Cc3ccc([N+](=O)[O-])cc3)n2)cc1	-2	-2	0	36*	-7	-1	52*	83*
Cc1cc([N+](=O)[O-])nn1CC(=O)NCc1ccco1	8	-3	1	-1	0	2	·	·
CCC(Oc1ccccc1)C(=O)Nc1ccc(S(=O)(=O)NCC2CCCO2)cc1 (centres undefined)	9	1	1	23*	-26	0	-13	34*
O=C1/C(=N\O)Cc2ccccc21	-8	-8	3	27*	1	-3	6	-1
COc1ccc(OC)c(S(=O)(=O)N2CCN(c3ccccc3OC)CC2)c1	-8	4	0	-8	-30	-2	·	·
N#Cc1c(NC(=O)/C=C/c2ccco2)sc2c1CCCC2	34	4	0	10	-16	6	·	·
COCCNc1cnn(-c2ccccc2)c(=O)c1Cl	10	4	3	24*	-7	0	-4	0
O=S(=O)(c1cnc(Cl)c(Cl)c1)N1CCCc2ccccc21	5	2	4	30*	-4	-9	61*	52*
CC1Sc2ccc(S(=O)(=O)CCC(=O)N(C)Cc3ccccc3)cc2NC1=O (centres undefined)	15	-11	13	-9	-48	0	·	·
COc1ccc(CNC(=O)C2COc3ccccc3O2)cc1 (centres undefined)	-1	-4	0	-1	-5	-2	·	·
CN(C)c1ccc(C(c2ccc(N(C)C)cc2)C(O)c2ccccc2)cc1 (centres undefined)	·	·	·	·	·	3	·	·
O=C(O)c1cc(O)ccc1O	·	·	·	·	·	3	·	·
C=CCn1c(SCC(C)=O)nc2sc3c(c2c1=O)CCC3	-5	4	1	-5	-14	-1	·	·
O=C(Nc1nc2ccccc2s1)C1CCN(S(=O)(=O)c2cc([N+](=O)[O-])ccc2Cl)CC1	5	35	9	32*	2	4	75*	75*
CCC[C@@H](CNC)NC[C@H](Cc1ccccc1)NCCCCc1ccccc1	-71	-16	0	41*	29	-3	51*	71*
O=C(Cc1cccs1)N(Cc1cccs1)C1(C(=O)NC2CCCCC2)CCCCC1	5	10	0	43*	-8	-2	47*	61*

Screening results as filed in PubChem BioAssay.
